Hits are enriched below; roughly 1.5% of the tested compounds scored in any of these assays.
aDG glyco act = alpha-DG glycosylation activation. Pro5-aDG cells, alpha-DG glycosylation AlphaScreen (IIH6); 0% Pro5, 100% B10-LARGE cell signal. actives 0.22% (n = 360,000). AID 624168. activation, % at 10 µM;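 active = activation of at least 8% versus controls, or a plate z-score of at least 8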;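 note: Pro5 are CHO cells carrying HIG-tagged alpha-DG that lacks glycosylation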
CSN deneddyl inh = blocks human CSN-mediated cullin deneddylation | Q92905 | Purified CSN, SCF-Nedd8-OG deneddylation, fluorescence polarization | inhibition, % at 12.5 µM | actives 0.38% (n = 360,000) | AID 651999;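 active = pattern-corrected inhibition above about 35%, with an unprinted fluorescence ratio check between 0.5 and 1.5, limit read from the data, passing the limit was not always enough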;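 note: 0% = enzyme with substrate and 100% = substrate without enzyme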
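Material: human Csn5 produced in HEK293T cells; Input: enzyme 0.24 nM; Reagent: SCFSkp2-Nedd8OG substrate at 10 nM final; Dosing: 12.5 µM compound; Incubation: 90 min reaction at room temperature; Detection: fluorescence polarization of the substrate; Evaluation: % inhibition of substrate cleavage by Csn5; Control set: substrate-only high control, full reaction low control.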
HNF4A DNA FP = change in binding of human HNF4 alpha to DNA | actives 0.3% (n = 360,000) | activity change, % at 10 µM | AID 1224865 | HNF4a-FITC DNA binding, fluorescence polarization, 1 h; in the data active = activity change above about 30%, passing the limit was not always enough
NR1D1 modulator = modulators of human Rev-erb alpha DNA binding; P20393; Rev-erbα–FITC-DNA binding, fluorescence polarization, 90 min; activity, % at 10 µM; actives 0.79% (n = 370,000);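 active = activity above about 14%, limit read from the data; passing the limit was not always enough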;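 note: 0% = DMSO wells with 35 nM protein and 100% = DMSO wells with 750 nM protein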
Target sequence (P20393 whole entry, looked up): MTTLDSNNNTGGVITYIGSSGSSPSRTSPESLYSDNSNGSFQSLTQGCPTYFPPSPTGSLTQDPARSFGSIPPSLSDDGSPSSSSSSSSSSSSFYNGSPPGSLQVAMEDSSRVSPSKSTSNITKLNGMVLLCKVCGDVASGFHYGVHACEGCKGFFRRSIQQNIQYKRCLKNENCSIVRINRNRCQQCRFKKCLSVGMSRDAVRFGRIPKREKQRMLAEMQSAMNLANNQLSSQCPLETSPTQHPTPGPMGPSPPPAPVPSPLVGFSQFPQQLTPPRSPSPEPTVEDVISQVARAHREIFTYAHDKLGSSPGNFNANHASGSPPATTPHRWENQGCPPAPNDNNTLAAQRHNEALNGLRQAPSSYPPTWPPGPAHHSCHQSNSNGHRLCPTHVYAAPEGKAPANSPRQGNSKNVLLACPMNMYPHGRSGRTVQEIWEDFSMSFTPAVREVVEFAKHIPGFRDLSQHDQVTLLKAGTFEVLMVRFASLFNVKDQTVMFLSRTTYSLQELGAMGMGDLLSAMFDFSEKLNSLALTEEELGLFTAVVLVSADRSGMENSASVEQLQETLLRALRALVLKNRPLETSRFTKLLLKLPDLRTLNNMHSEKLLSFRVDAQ
Rev-erbA confirm = Rev-erb alpha (human) modulation, hit confirmation | actives 61% (n = 3,000) | activation, % at 25 µM | shares compounds with NR1D1 modulator | Rev-erb alpha FITC-DNA binding, fluorescence polarization, 90 min;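 active = activation at or above a set limit, or at least 3 SD above the negative control mean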;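 note: 0% = 35 nM protein with DMSO and 100% = 750 nM protein high control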
RORg counter = counter-screen for Rev-erb alpha modulators: RORgamma DNA binding; actives 8% (n = 910); IC50, µM; AID 1259320; purified RORgamma protein-FITC-DNA binding, fluorescence polarization; shares compounds with NR1D1 modulator;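 active = Compounds whose fitted half-maximal concentration for disrupting protein-DNA binding is below 10 micromolar; the record names Rev-erb in its text, so the target is in doubt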
The depositor's hits bear a star; i = inactive; nt = no result shown.

SMILES | aDG glyco act | CSN deneddyl inh | HNF4A DNA FP | NR1D1 modulator | Rev-erbA confirm | others
O=S(=O)(CC1NCc2ccccc21)NCc1ccc(F)cc1 (stereo not drawn) | nt | nt | nt | 3.8 | nt
O=C1c2c(Br)c(Br)c(Br)c(Br)c2C(=O)N1c1ccccn1 | -0.2 | 9.5 | -4.8 | 275.9* | 391.1* | RORg counter=>40
COc1cc(/C=C/C(=O)OCC(=O)c2ccc(S(=O)(=O)N3CCCCC3)cc2)cc(OC)c1OC | -0.4 | -1.5 | 0.3 | 18.0* | 5.4
O=C(CSCc1ccc(Br)cc1)NC1CC1 | 0.0 | -2.5 | 0.1 | 8.9 | nt
COCCCN1C(=O)[C@H](CC(=O)N2CCN(C(=O)C3CC3)CC2)[C@]2(C(=O)OC)CCCCC=C12 | nt | nt | nt | 0.2 | nt
CCN(CC)C(=O)CSc1nc(N)c(C#N)c(-c2cccs2)c1C#N | -0.2 | 5.8 | 4.1 | 32.8* | 32.9* | RORg counter=>40
CCN(CC)c1ccc2cc(-c3nc(-c4ccc(OC)cc4)cs3)c(=O)oc2c1 | nt | nt | nt | 40.4* | 29.0*
Cc1ccccc1CN(C)CCS(=O)(=O)c1cc(Cl)ccc1Cl | 0.4 | -1.5 | 0.3 | 16.5* | 7.6
O=C1c2cccc3c(O)ccc(c23)C(=O)N1Cc1ccco1 | -0.1 | -72.8 | -99.0 | 36.3* | 37.5* | RORg counter=>40
Cc1c(C)c(C)c(S(=O)(=O)N2CCSCC2)c(C)c1C | 0.0 | -1.9 | -0.8 | 10.7 | nt
COc1cccc(C(=O)Nc2cccc(-c3nnc(-c4ccco4)o3)c2)c1 | -0.6 | 6.5 | 4.3 | -0.5 | nt
CCN(CC)C(=O)CC[C@@H]1CC[C@]2(CCCN(S(=O)(=O)c3ccccc3)C2)O1 | nt | nt | nt | -0.8 | nt
COCCN(Cc1cc2cc(C)ccc2n2nnnc12)C(=S)Nc1ccccc1C | -0.8 | 2.4 | -0.2 | 87.4* | 40.4* | RORg counter=>40
O=C(NCC1CCCO1)c1cn(Cc2ccccc2)nc1-c1ccccc1 (stereo not drawn) | 0.1 | -4.5 | -3.2 | 26.8* | -4.9
C[C@@H]1C[C@H](O)CCCCCC(=O)Cc2cc(O)cc(O)c2C(=O)O1 | nt | nt | nt | -8.9 | nt
CCCCOc1ccc(N(CC(=O)NC2CCCCC2)C(=O)c2snc(C(N)=O)c2N)cc1 | -0.1 | -5.5 | -1.0 | 63.7* | 40.5* | RORg counter=i
Cc1ccc(-c2csc3nc[nH]c(=S)c23)cc1 | 1.4 | -2.3 | 1.1 | 6.0 | nt
O=C(Nc1ccon1)c1sc2cc(F)ccc2c1Cl | -0.1 | 0.6 | 0.9 | 34.0* | 22.1*
Cc1nonc1NC(=O)CSc1nc2c(C)cccc2cc1C#N | 0.6 | -1.7 | 2.0 | 80.9* | 72.6* | RORg counter=>40
CC(C)(C)OC(=O)[C@H](Cc1ccccc1)NC(=O)c1ncn2c1c(=O)[nH]c1ccc(Br)cc12 | -0.1 | 11.3 | -0.8 | 168.3* | -2.8
CCC1(C)NC(=O)N(CC(=O)Nc2sc3c(c2C(=O)OC)CCCCC3)C1=O (stereo not drawn) | -0.7 | 2.3 | 1.7 | -2.9 | nt
CC(C)CCNC(=O)c1cc2c(=O)[nH]c3ccccc3c2s1 | 0.0 | 1.5 | -3.5 | 30.3* | 22.2*
CC(=O)c1c(N2CCOCC2)nc2ccc(Cl)cc2c1-c1ccccc1 | 0.1 | -0.1 | 0.8 | 30.5* | 28.3*
COc1cc(-c2cc(C(=O)Nc3cccc(S(=O)(=O)N(C)C)c3)c3ccccc3n2)cc(OC)c1OC | -0.1 | 2.9 | -2.1 | 15.2* | -8.6
CC(C)Cc1nc2sc3c(SCC(N)=O)ncnc3c2c2c1CCC2 | 0.1 | -2.1 | -2.9 | 368.6* | 567.8* | RORg counter=i
SMILES | aDG glyco act | CSN deneddyl inh | HNF4A DNA FP | NR1D1 modulator | Rev-erbA confirm | others
O=C(Nc1ccc2c(c1)C(=O)N(c1ccccc1)C2=O)c1cccs1 | -0.2 | -5.3 | 2.0 | 19.6* | -5.5
CC1Cc2ccccc2N1C(=O)COC(=O)c1cc(Br)ccc1O (stereo not drawn) | 0.0 | 1.4 | 0.1 | 34.9* | 24.8*
O=C(Cc1ccccc1)Nc1nc(=O)c2ccccc2s1 | 0.3 | 2.7 | 1.2 | 31.7* | 17.7*
COc1ccc(CC(=O)Nc2ccc(C)cc2S(=O)(=O)N2CCOCC2)cc1OC | nt | nt | nt | 6.8 | nt
COc1ccccc1/C=N/NC(=O)COCC(=O)N/N=C/c1ccccc1OC | 0.1 | 0.0 | 2.4 | 0.9 | nt
Cc1cc(C)c(C#N)c(SCC(=O)Nc2ccccc2C)n1 | -0.1 | 1.1 | 0.0 | 4.2 | nt
Cc1ccc(Cc2c(-c3ccc(C#N)cc3)nc3ccc(Br)cn23)cc1 | 0.5 | 4.8 | 0.1 | 28.7* | 6.1
COc1ccc2nc(SCC(C)=O)c(C#N)cc2c1 | 1.4 | 8.6 | 2.7 | 15.3 | nt
C=CCN1C(C(=O)OC)CN(Cc2cn(Cc3ccc(F)cc3)nn2)CCS1(=O)=O (stereo not drawn) | nt | nt | nt | 0.7 | nt
Cc1cc(C)c(N=C2SCC(=O)N2Cc2ccco2)c(C)c1 | 0.0 | -6.5 | 2.9 | 43.2* | 36.8* | RORg counter=>40
N#Cc1ccc(-c2nc3ccc(Br)cn3c2Cc2cccc(Cl)c2)cc1 | -0.1 | 4.9 | 8.1 | 6.9 | nt
CC(=O)Oc1ccc2oc(/C=C/N(C)C)c([N+](=O)[O-])c2c1 | 1.9 | 10.3 | 25.3 | 25.1* | 43.2* | RORg counter=>40
COc1ccc(-c2cc(C(F)(F)F)c(C#N)c(SCC(=O)Nc3ccc(C)cc3)n2)cc1 | 0.3 | 0.9 | 2.7 | 82.8* | 32.1*
C=CCNc1nc(NCCOC)c2sc(-c3ccccc3)cc2n1 | 0.7 | 1.9 | 0.7 | 4.6 | nt
COCCN(CCOC)S(=O)(=O)c1ccc(C(=O)Nc2nc(-c3ccccc3)c(C(=O)c3ccccc3)s2)cc1 | 0.0 | -3.3 | 0.1 | 1.7 | nt
Cc1c(N=C2N=C(NC(=O)c3ccc(F)cc3)c3ccccc32)c(=O)n(-c2ccccc2)n1C | -0.3 | -102.8 | 74.7* | 92.1* | 50.8*
C=CCN1[C@H](CC(C)C)COc2cc(N3CCSCC3)ccc2S1(=O)=O | nt | nt | nt | -1.7 | nt
FC(F)(F)c1cc(-c2ccco2)nc(-n2nnc3ccccc32)n1 | 0.0 | 0.1 | -2.4 | 21.1* | 1.4
O=c1[nH]c(-c2ccc(F)cc2)nc2c1sc(=S)n2-c1ccccc1 | -0.3 | 12.1 | -0.5 | -0.4 | nt
C[C@H]1[C@@H](NCC2CCCCC2)CC[C@@]23CCCN2C(=O)CCC[C@@H]13 | nt | nt | nt | -1.8 | nt
CC1=CSC2=NC(=O)/C(=C\c3cccn3-c3ccccc3)C(=N)N12 | -0.4 | 3.6 | 7.9 | -4.3 | nt
O=C(O)COc1ccc(NC(=O)c2ccc3c(c2)C(=O)N(C2CCCCC2)C3=O)cc1 | 0.2 | 1.9 | 1.6 | 0.8 | nt
COc1ccc(-n2cc(C(=O)c3cc4ccccc4oc3=O)c(C(C)=O)n2)cc1 | 0.3 | 2.9 | -0.1 | 22.8* | 9.4
CCOc1cc(-c2cc(-c3ccc(N)cc3)nc(N)c2C#N)ccc1O | -0.4 | -0.1 | 7.0 | -4.8 | nt
Cc1cccc(C(C)C)c1NC(=O)CSc1ncnc2[nH]ncc12 | -0.1 | -3.4 | -1.4 | -0.7 | nt
COC(=O)CCC(=O)N1C2=NC3=C(C(=O)N(Cc4ccc5c(c4)OCO5)C3=O)C3N(C)c4ccccc4[C@]23C[C@H]1CO (stereo partly drawn) | nt | nt | nt | 0.5 | nt
COc1ccc(C(=O)Nc2ccccc2C(=O)Nc2ccccc2)cc1 | -0.2 | -2.0 | -4.5 | 67.6* | 45.4* | RORg counter=>40
